Source: PubChem
HUVEC prolif 384 – blocks proliferation of human endothelial cells; HUVEC proliferation, CellTiter-Glo luminescence, 72 h; active compounds read low; viability, % at 10 µM (by protocol); 86,000 tested, 1.1% active; AID 648;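 active = viability at or below 30%; inactive = viability above 30%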;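 also: 100% = median luminescence of DMSO-only cell control wells on each plate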
H69AR growth 86K – growth inhibitors of human H69AR lung tumor cells; H69AR lung tumor viability, ATP luminescence, 72 h; active compounds read low; viability, % at 10 µM; 85,000 tested, 6% active; AID 598;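 active = viability at or below 40%; inactive = viability above 40%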;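 also: multidrug resistant small cell line overexpressing MRP-1 efflux transporter; 100% = mean luminescence of untreated control wells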
HCT116 PTEN-null – growth suppressors of cells with PTEN tumor suppressor deletion; 140,000 tested, 1.2% active; viability, % at 10 µM; HCT116 PTEN-null viability, CellTiter-Glo, 60 h; active compounds read low;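 active = viability at or below a set limit, 4 SD under the median of all tested compounds, cut at about 3.7% in these data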;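 also: PTEN knockout HCT116 line with beta catenin targeted HCT116 as companion control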
bCat KO growth – beta-catenin-lacking colon tumor cell growth suppression; HCT116 beta-catenin knockout viability, CellTiter-Glo, 60 h; active compounds read low; viability, % at 10 µM; 140,000 tested, 1.5% active;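 active = viability at or under a set limit, the compound median less 4 SD, cut at about 6% in these data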;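 also: 0% = Hyamine 1622 control at 20 µM and 100% = untreated cell control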
Lung fibro prol – blocks proliferation of human lung fibroblasts | 85,000 tested, 1.1% active | viability, % at 10 µM | LL 47 human lung fibroblast viability, ATP luminescence; active compounds read low;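 active = viability at or below 50% in the single dose screen; inactive = viability above 50%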;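 also: compound exposure lasted 72 h before the ATP readout; 100% = median luminescence of untreated cell-only wells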
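Benchmarks: Cell-only wells, no compound | Test system: LL 47 human lung fibroblasts, passage 12 or lower | Input: 1,150 cells/well | Measured by: CellTiter-Glo luminescence measuring cellular ATP | Medium: IMEM, 15% FBS supplement | Schedule: Overnight attachment after seeding, then 72 h compound exposure at 37 °C | Doses: Compound addition at 0.1% DMSO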
* marks the source's active call; other numbers are inactive results; nt = no result shown. The full list was thinned out, with hits kept by preference.

SMILES	HUVEC prolif 384	H69AR growth 86K	HCT116 PTEN-null	bCat KO growth	Lung fibro prol
Cc1cc(C)n(-c2nnc(C)n2/N=C/c2ccccc2OCc2ccccc2Cl)n1	61	16*	33	26	77
COc1ccc(CCN2C(=O)c3[nH]nc(-c4ccccc4O)c3C2c2cccc(O)c2)cc1OC (configuration not stated)	97	84	74	83	94
COc1ccc(OCCNC(=O)c2ccccc2OCC(=O)Nc2ccc(NC(C)=O)cc2)cc1	nt	nt	78	81	nt
Cc1ccc(-c2nsc3c(N4CCN(C(=O)c5ccco5)CC4)ncnc23)cc1	95	81	nt	nt	99
Cc1ccc(-c2[nH]nc(N)c2N=Nc2ccccc2C)cc1	nt	nt	5	3.1*	nt
CCN(CCNC(=O)C1CCN(Cc2nc(-c3cccc(Cl)c3)oc2C)CC1)c1ccccc1	5.4*	3.0*	1.5*	1.3*	43*
O=C1c2cccc3c([N+](=O)[O-])ccc(c23)C(=O)N1c1nccs1	2.0*	0.8*	1.5*	1.5*	23*
CCOc1ccc(C(=O)N/N=C(\c2ccccc2)c2ccccn2)cc1	nt	nt	2.6*	3.7*	nt
CC(C)Cc1cc(C(=O)Nc2sc3c(c2C#N)CCC3)no1	100	67	100	90	104
CCCCOC(=O)CSC1=C(C#N)C(c2ccc3c(c2)OCO3)CC(=O)N1 (configuration not stated)	92	88	84	83	100
COc1ccc(C2=NOC(C(=O)NCc3ccccc3)C2)cc1 (configuration not stated)	62	44	82	69	83
CC(C)CNC(=S)NC(=O)c1ccc(F)cc1	nt	nt	85	85	nt
CCCc1cc(C(=O)Cc2ccc(F)cc2)c(O)cc1O	32	15*	103	96	100
CCOC(=O)C1CCCN(C/C(O)=C(\C#N)c2nc(-c3ccccc3)cs2)C1 (configuration not stated)	99	65	94	103	109
CCOCCn1c(=NC(=O)c2cc(Cl)sc2Cl)sc2cc(S(N)(=O)=O)ccc21	nt	nt	5	4.9*	nt
Clc1ccccc1-c1nnc2sc(-c3ccc4c(c3)OCO4)nn12	50	23*	65	89	92
CCOC(=O)N1CCC(=NNC(=O)c2ccc(O)cc2)CC1	nt	nt	94	99	nt
CCc1ccc2[nH]c(=O)c(C3C(C#N)=C(N)Oc4c3ccc3cccnc43)cc2c1 (configuration not stated)	57	0.8*	15	13	70
CC(C)c1ccc(OCC(=O)NCCO)cc1	nt	nt	100	97	nt
Cn1c(=O)n(C)c2cc(NC(=O)CCl)ccc21	54	1.5*	5	8	42*
Cc1c(Cl)cccc1NC(=O)c1cc(C2CC2)on1	99	95	80	92	91
O=C(Nc1cccc(Cl)c1N1CCCC1)c1cccc(-c2cc3ccccc3oc2=O)c1	nt	nt	64	62	nt
COc1ccc(NC(=O)CSc2ccc3c4c(cccc24)C(=O)c2ccccc2-3)cc1	nt	nt	3.4*	6	nt
COc1ccc(N(CC(=O)NN=C2CCCCCCC2)S(=O)(=O)c2ccccc2)cc1	nt	nt	98	102	nt
COc1ccc(CCNC(=O)CC2SC(=NCCc3ccccc3)NC2=O)cc1 (configuration not stated)	nt	nt	88	83	nt
SMILES	HUVEC prolif 384	H69AR growth 86K	HCT116 PTEN-null	bCat KO growth	Lung fibro prol
CC(C(=O)N1CCc2ccccc21)N1CCc2ccccc2C1 (configuration not stated)	nt	nt	80	88	nt
Cn1c(SCc2cc(=O)[nH]c3ccccc23)nnc1-c1ccc(Br)cc1	84	98	85	93	94
COc1cccc(C2c3c(oc4ccc(Cl)cc4c3=O)C(=O)N2c2cc(C)on2)c1OC (configuration not stated)	55	6.6*	20	2.8*	72
CCOC(=O)c1ccc(-n2c(C)ccc2C)cc1	nt	nt	15	19	nt
O=C(c1ccco1)N1CCN(c2ncnc3scc(-c4ccc(F)cc4)c23)CC1	87	24*	76	84	69
CCOc1ccc(-n2cc(C(=O)Nc3cccc(C)n3)c3cc(OC)c(OC)cc3c2=O)cc1	76	66	nt	nt	99
CCc1cc2c(=O)c(-c3nc4ccccc4n3C)c(C)oc2c(CN2CCN(C)CC2)c1O	nt	nt	93	84	nt
CCCc1nc2oc(C(=O)c3ccccc3)c(N)c2c2c1COC(C)(C)C2	47	5.7*	45	35	40*
CCc1nc(Nc2ccncc2)c2oc3ccccc3c2n1	99	97	1.7*	2.0*	58
Cc1csc(NC(=O)CSc2nnc(NC(=O)COc3ccccc3)s2)n1	nt	nt	101	92	nt
COc1cccc(-c2nnc3n2N=C(c2cc(OC)ccc2OC)CS3)c1	nt	nt	61	57	nt
COc1cc(N(C(=O)Cc2cccs2)C(C(=O)NC2CCCCC2)c2ccc(C)cc2)ccc1-n1cnnn1 (configuration not stated)	nt	nt	1.4*	15	nt
O=C(N/N=C/c1ccc([N+](=O)[O-])o1)c1cc(-c2cccc(Br)c2)nc2ccccc12	nt	nt	1.7*	1.8*	nt
Cc1ccc(S(=O)(=O)CC#CCOC(=O)c2ccc([N+](=O)[O-])cc2)cc1	43	1.6*	92	71	43*
Oc1ccccc1-c1nc2cnccn2c1Nc1ccc2c(c1)OCCO2	94	80	3.3*	4.3*	93
CCOC(=O)c1c(C)c(C(=O)Nc2ccc3c(c2)OCCO3)c(C)n1CC	75	20*	31	30	91
CC1CCCN(S(=O)(=O)c2ccc(S(=O)(=O)NC(C)c3cccs3)cc2)C1 (configuration not stated)	nt	nt	56	55	nt
CCc1ccc(-c2nc(CN3CCC(C(=O)NCc4ccc(F)cc4)CC3)c(C)o2)cc1	14*	3.3*	51	43	96
CCCC(=O)N1c2ccccc2C(=C2SC(C(=O)OC)=C(C(=O)OC)S2)C(=S)C1(C)C	69	24*	64	70	86
Cn1c(=O)c2c(-c3ccccc3)n3c4ccccc4ncc3c2n(C)c1=O	70	38*	nt	nt	91
C/C(=N/NC(=O)c1cc2ccccc2cc1O)C1C(=O)c2ccccc2C1=O	63	36*	76	58	75
Cc1cccc(NC(=S)NNC(=O)c2cc3c(s2)CCC(C)C3)c1C (configuration not stated)	nt	nt	88	87	nt
Cc1cc(=O)oc2cc(NC(=O)C3COc4ccccc4O3)ccc12 (configuration not stated)	91	39*	76	92	74
COc1ccc2[nH]c(=O)c(CN(Cc3ccccc3OC)Cc3nnnn3CC3CCCO3)cc2c1 (configuration not stated)	94	61	63	78	91
CCCC(=O)Nc1ccc(C(=O)N/N=C/c2ccc([N+](=O)[O-])o2)cc1	nt	nt	1.9*	2.7*	nt
SMILES	HUVEC prolif 384	H69AR growth 86K	HCT116 PTEN-null	bCat KO growth	Lung fibro prol
CC1=CC(=O)c2ccccc2C1=O	nt	nt	41	44	nt
CCOC(=O)/C=C/C(=O)OCC(=O)Nc1ccc(Cl)cn1	83	81	83	82	70
COCCn1c(-c2ccc(-c3ccccc3Cl)o2)nc2c1c(=O)[nH]c(=O)n2CC(C)C	37	18*	61	62	60
COc1cc2c3c(c1)-c1c(sn(-c4cc(OC)ccc4OC)c1=S)C(C)(C)N3C(=O)C2=O	51	3.9*	1.2*	2.4*	101
CC(Nc1nc(N2CCCCC2)nc2ccccc12)c1ccccc1 (configuration not stated)	3.6*	3.2*	4	4.2*	21*
COc1cc(/C=N/N=C(/N)c2nonc2N)cc(Br)c1OCc1ccccc1C	51	61	22	21	52
